Data from ChEMBL document CHEMBL1139478, “Piperazinobenzopyranones and phenalkylaminobenzopyranones: potent inhibitors of breast cancer resistance protein (ABCG2)” (J Med Chem, 2005).

Assays:
[1] = Cytotoxicity against mitoxantrone-sensitive human HCT116 cells at 10 uM assessed as viable cells after 48 hrs; assay type: cell-based, HCT-116; conditions: read-out: Activity
How it was run: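 HCT116/S cells exposed to compound at 10, 1 and 0.1 μM; cell cycle distribution (G0/G1, S, G2/M) and viability by flow cytometry after trypsin/spermine detergent buffer 10 min room temperature, trypsin inhibitor plus ribonuclease A 10 min, then PI 10 min, read immediately.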

[2] = molecular target: T1, Broad substrate specificity ATP-binding cassette transporter ABCG2 (Homo sapiens, UniProt Q9UNQ0); experiment: Inhibition of BCRP expressed in mitoxantrone-resistant human HCT116 cells assessed as increase in mitoxantrone accumulation at 10 uM after 15 mins; assay type: cell-based; conditions: hct-116, 0.25 h
T1 sequence (Q9UNQ0 whole entry): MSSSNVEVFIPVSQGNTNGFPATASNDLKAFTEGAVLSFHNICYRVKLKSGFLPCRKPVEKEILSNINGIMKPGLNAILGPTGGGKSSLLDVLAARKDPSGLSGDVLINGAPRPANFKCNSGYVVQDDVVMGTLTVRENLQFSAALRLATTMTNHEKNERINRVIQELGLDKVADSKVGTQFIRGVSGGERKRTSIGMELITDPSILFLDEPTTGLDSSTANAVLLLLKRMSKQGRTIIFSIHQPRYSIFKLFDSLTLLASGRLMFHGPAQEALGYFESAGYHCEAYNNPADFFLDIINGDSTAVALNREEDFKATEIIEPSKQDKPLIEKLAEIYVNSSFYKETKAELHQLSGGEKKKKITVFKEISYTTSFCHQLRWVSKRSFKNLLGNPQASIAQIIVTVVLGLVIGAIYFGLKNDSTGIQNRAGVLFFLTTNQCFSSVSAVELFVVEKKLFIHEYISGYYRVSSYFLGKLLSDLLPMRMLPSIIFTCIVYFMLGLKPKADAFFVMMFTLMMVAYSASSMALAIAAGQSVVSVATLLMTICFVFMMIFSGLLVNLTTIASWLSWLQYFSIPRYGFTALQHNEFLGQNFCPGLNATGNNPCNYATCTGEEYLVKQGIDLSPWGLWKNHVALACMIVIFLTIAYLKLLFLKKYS
How it was run: (§1)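 HCT116/R cells from ~90% confluent flasks, trypsinized, washed and resuspended at 10^6 cells/mL in serum-free RPMI. Preincubated 15 min at 37 °C with modulator (10 to 0.1 μM final, from 10 mM DMSO stock), then 3 μM mitoxantrone added for 30 min. Stopped with ice-cold PBS, washed; intracellular mitoxantrone by flow cytometry (488 nm excitation, 670 nm band-pass), mean fluorescence intensity in arbitrary units.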

[3] = molecular target: T1, Broad substrate specificity ATP-binding cassette transporter ABCG2; experiment: Inhibition of BCRP expressed in mitoxantrone-resistant human HCT116 cells assessed as increase in mitoxantrone accumulation at 1 uM after 15 mins; assay type: cell-based; conditions: hct-116, 0.25 h; how it was run: as §1
HCT-116 [4] = experiment: Potentiation of mitoxantrone-induced cytotoxicity in mitoxantrone-resistant human HCT116 cells at 10 uM assessed as apoptotic cells after 48 hrs by flow cytometry; assay type: cell-based; conditions: hct-116, 48 h
How it was run: (§2)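 After 24 h attachment, HCT116/R medium replaced with fresh medium holding 1 μM mitoxantrone plus modulator (10, 1, 0.1 μM); 48 h at 37 °C, PBS washes. Dead cells by propidium iodide uptake (2 μg/mL) in unfixed cells, FSC/FL2 flow cytometry; apoptosis by annexin V-FITC/PI staining, 10 min room temperature, flow cytometry; viable, apoptotic and dead percentages reported.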

HCT-116 [5] = experiment: Potentiation of mitoxantrone-induced cytotoxicity in mitoxantrone-resistant human HCT116 cells at 10 uM assessed as dead cells after 48 hrs by flow cytometry; assay type: cell-based; conditions: hct-116, 48 h; how it was run: as §2

## CC(C)(C)OC(=O)N1CCN(C(=O)c2cc(=O)c3c(O)cccc3o2)CC1
[1]
  viability at 48 h, 10 µM: 60%
[2]
  Fluorescence intensity: 179 a.u.

## CCCCCN1CCN(C(=O)c2cc(=O)c3c(O)cccc3o2)CC1
[2]
  Fluorescence intensity: 225 a.u.

## O=C(c1cc(=O)c2c(O)cccc2o1)N1CCN(CCO)CC1
[2]
  Fluorescence intensity: 72 a.u.

## O=C(c1cc(=O)c2c(O)cccc2o1)N1CCN(CC2CCCCC2)CC1
[2]
  Fluorescence intensity: 92 a.u.

## COc1ccc(CCNC(=O)c2cc(=O)c3c(O)cccc3o2)cc1OC
[1]
  viability at 48 h, 10 µM: 60%
[3]
  Activity: Active
[2]
  Fluorescence intensity: 315 a.u.

## COc1ccc(CNC(=O)c2cc(=O)c3c(O)cccc3o2)cc1OC
[2]
  Fluorescence intensity: 197 a.u.

## CCCCN1CCN(C(=O)c2cc(=O)c3c(O)cccc3o2)CC1
[1]
  viability at 48 h, 10 µM: 60%
HCT-116 [4]
  Activity: 27%
HCT-116 [5]
  Activity: 22%
[2]
  Fluorescence intensity: 223 a.u.

## CC(C)CN1CCN(C(=O)c2cc(=O)c3c(O)cccc3o2)CC1
[2]
  Fluorescence intensity: 92 a.u.

## O=C(c1cc(=O)c2c(O)cccc2o1)N1CCNCC1
[2]
  Fluorescence intensity: 86 a.u.

## CCCN1CCN(C(=O)c2cc(=O)c3c(O)cccc3o2)CC1
[2]
  Fluorescence intensity: 104 a.u.

## COc1ccc(CCNC(=O)c2cc(=O)c3c(O)cccc3o2)cc1
HCT-116 [4]
  Activity: 42%
[3]
  Activity: Active
HCT-116 [5]
  Activity: 8%
[2]
  Fluorescence intensity: 320 a.u.

## O=C(NCCc1ccccc1)c1cc(=O)c2c(O)cccc2o1
[1]
  viability at 48 h, 10 µM: 60%
[2]
  Fluorescence intensity: 282 a.u.

## CC(=O)N1CCN(C(=O)c2cc(=O)c3c(O)cccc3o2)CC1
[2]
  Fluorescence intensity: 112 a.u.

## CCN1CCN(C(=O)c2cc(=O)c3c(O)cccc3o2)CC1
[2]
  Fluorescence intensity: 108 a.u.

## COc1ccc2c3c([nH]c2c1)[C@H](C=C(C)C)N1C(=O)[C@@H]2CCCN2C(=O)[C@@H]1C3 [FUMITREMORGIN]
[2]
  Fluorescence intensity: 315 a.u.

## Cc1ccc(NC(=O)c2ccc(CN3CCN(C)CC3)cc2)cc1Nc1nccc(-c2cccnc2)n1 [IMATINIB]
[2]
  Fluorescence intensity: 334 a.u.
